Source: PubChem BioAssay
NR2F2 inh – inhibitors of human COUP-TFII (NR2F2). P24468. HEK293T NGFI-A luciferase reporter, luminescence. inhibition, % at 8.6 µM. 370,000 compounds, 0.7% hits. AID 686940;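 active = inhibition above a per-plate cutoff, mean inhibition of test wells between control levels plus 3 SD, cut at about 38% in these data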;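 also: cells cotransfected with COUP-TFII expression vector driving the NGFI-A reporter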
GalR3 antagonist – antagonists of human GalR3; HEK293 GalR3-CNG cAMP membrane potential fluorescence; galR3 body fused to GalR1 C-terminus; inhibition, % at 3 µM; AID 651719; 360,000 compounds, 0.44% hits;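 active = inhibition above the screen-wide average plus 3 SD, cut at about 13% in these data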;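 also: forskolin and galanin both at EC90 stimulate the cells; cAMP rise reported by CNG channel membrane potential dye signal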
CHT inh – inhibits the human high affinity choline transporter; CHT-expressing cells, membrane potential dye, choline response; active compounds read low; B-score at 10 µM; 310,000 compounds, 0.86% hits;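 active = B-score over 3 SD under the library average, and starting fluorescence ratio not unusually high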;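 also: choline stimulus applied at its EC90 after an EC20 pre-addition; B-score computed on integrated fluorescence ratio after choline addition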
Target sequence (Q9GZV3 whole entry, looked up): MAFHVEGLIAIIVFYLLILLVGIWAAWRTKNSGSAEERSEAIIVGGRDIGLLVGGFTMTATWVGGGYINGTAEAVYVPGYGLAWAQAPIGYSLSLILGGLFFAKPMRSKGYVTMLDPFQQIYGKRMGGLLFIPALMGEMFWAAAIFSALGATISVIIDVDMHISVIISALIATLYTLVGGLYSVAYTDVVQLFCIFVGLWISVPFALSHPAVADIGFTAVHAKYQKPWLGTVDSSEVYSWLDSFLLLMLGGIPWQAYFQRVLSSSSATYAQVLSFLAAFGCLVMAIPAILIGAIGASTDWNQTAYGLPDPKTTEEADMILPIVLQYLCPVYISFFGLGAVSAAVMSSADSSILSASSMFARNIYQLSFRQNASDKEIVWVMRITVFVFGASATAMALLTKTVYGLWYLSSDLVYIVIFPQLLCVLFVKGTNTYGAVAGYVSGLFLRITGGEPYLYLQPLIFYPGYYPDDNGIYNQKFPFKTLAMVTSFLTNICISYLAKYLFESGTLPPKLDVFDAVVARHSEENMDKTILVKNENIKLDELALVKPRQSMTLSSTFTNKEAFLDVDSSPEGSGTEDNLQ
NR2E3 ag-1 – agonists of human nuclear receptor NR2E3; Q9Y5X4; GST-NR2E3/biotin-RetCOR TR-FRET, 1536-well; inhibition of corepressor binding, % at 4.78 µM; 320,000 compounds, 0.12% hits; AID 2300;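 active = percent inhibition above the cutoff of mean plus 3 SD of all tested compounds, set per screening campaign, cut at about 20% in these data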
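Material: NR2E3–RetCOR corepressor complex / Incubation: Compound–protein incubation for 5 h at 4 °C / Dosing: compound at 4.8 µM, single dose / Detection: time-resolved FRET / Benchmarks: high control biotin, low control 0.6% DMSO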
NR2E3 ag-2 – human photoreceptor-specific nuclear receptor agonism; CHO-S Gal4-NCOR/VP16-NR2E3 two-hybrid, luciferase; 360,000 compounds, 0.35% hits; inhibition of corepressor binding, % at 3.98 µM; Q9Y5X4;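 active = inhibition above the mean of all tested compounds plus 3 SD, cut at about 70% in these data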;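 also: higher means lower luciferase signal from less NR2E3 corepressor binding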
CHT PAM – allosteric activators of human choline transporter CHT; Q9GZV3; CHT-expressing cells, membrane potential dye, choline EC20; active compounds read high; LV-AA mutant CHT in HEK293 cells; B-score at 10 µM; 310,000 compounds, 0.49% hits;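 active = initial fluorescence not abnormally high and integrated response B-score, plate-corrected, over 3 SD above library mean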
CHT activ conf – confirmation of human choline transporter (CHT) activators; AID 504833; activation, % at 10 µM; CHT-expressing cells, membrane potential dye fluorescence (FDSS); % of choline EC20–EC90 response window; HEK293 expressing CHT LV-AA mutant; choline added at its EC20; 2,500 compounds, 91% hits; shares compounds with CHT PAM;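 active = primary screen active, with duplicate mean activation above negative control mean plus 3 SD, cut at about 11% in these data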
HEK293 MP dye – counter-screen for CHT activators: effect in parental HEK293 cells. membrane potential dye fluorescence (FDSS); measured after EC20 choline addition. 2,500 compounds, 62% hits. shares compounds with CHT PAM. ratio readout change at 10 µM, hits read low;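 active = duplicate-averaged ratio beyond 3 SD from buffer wells, up or down, though filed actives are nearly all decreases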
Large screens that a line does not name were inactive (follow-up assays come after a bar, where shown). This is a sample that favours compounds with a hit; in the whole collection about 2.3% have one here.

COc1ccccc1C(=O)N1C(CC(=O)Nc2cc(Cl)ccc2C)C(=O)NC2CCCCC21 (stereo not given)	none | CHT activ conf 24 | HEK293 MP dye inactive
COCCNC(=O)C(c1ccncc1)N(C(=O)Cn1nnc2ccccc21)c1ccc(OC)cc1 (stereo not given)	none
CCC(=O)Nc1ccccc1C(=O)OC(c1ccccc1)c1ccccc1	CHT PAM 7.3 | CHT activ conf 27 | HEK293 MP dye inactive
COC(=O)[C@]12CCCCC=C1N(Cc1ccc(OC)cc1)C(=O)[C@@H]2CC(=O)N1CCCCC1	none (no result: GalR3 antagonist, CHT inh, NR2E3 ag-1, NR2E3 ag-2, CHT PAM)
COC(=O)[C@H](C(C)C)N(CCCc1cn(Cc2ccc(C)cc2)nn1)S(=O)(=O)c1ccc(F)cc1Br	none (no result: GalR3 antagonist, CHT inh, NR2E3 ag-1, NR2E3 ag-2, CHT PAM)
N#Cc1ccc(NC(=O)CCc2nc3ccccc3s2)cc1	none
Cc1cc(C)n(CCNC(=O)c2cc(COc3ccc4ncccc4c3)on2)n1	none
Cc1nc(NC(C)c2ccccc2)c2c3c(sc2n1)CCC3 (stereo not given)	none (no result: NR2F2 inh, GalR3 antagonist) | CHT activ conf 18 | HEK293 MP dye inactive
CC(Nc1ccnc2cc(Cl)ccc12)c1ccc(S(N)(=O)=O)cc1 (stereo not given)	none | CHT activ conf 35 | HEK293 MP dye -46
Cc1ccc(-c2cc(C(=O)NN=Cc3cccc(Oc4ccccc4)c3)[nH]n2)cc1C	none (no result: GalR3 antagonist, CHT inh, NR2E3 ag-1, NR2E3 ag-2, CHT PAM)
CCC(O)(CC)C(=O)N/N=C/c1cc(Br)cc(Br)c1O	none | CHT activ conf 14 | HEK293 MP dye inactive
O=C(Nc1cccc(Cl)c1)O[C@@H]1CC[C@@]23CCCN2C(=O)CCC[C@H]3C1	none (no result: GalR3 antagonist, CHT inh, NR2E3 ag-1, NR2E3 ag-2, CHT PAM)
O=C1c2cnc3ncnn3c2CC2c3ccccc3CCN12 (stereo not given)	none | CHT activ conf 21 | HEK293 MP dye -27
O=c1cc(-c2ccc(O)cc2)oc2c([C@@H]3O[C@H](CO)[C@@H](O)[C@H](O)[C@H]3O)c(O)c([C@@H]3O[C@H](CO)[C@@H](O)[C@H](O)[C@H]3O)c(O)c12	none
CCOC(=O)C(C)On1c(-c2ccccc2)nc2ccc([N+](=O)[O-])cc21 (stereo not given)	none | CHT activ conf 16 | HEK293 MP dye -20
CCCC[C@H]1C2CC(OC(=O)Nc3cccc(Br)c3)C(C2)[C@H]2CCCCN21 (stereo not given in full)	none (no result: GalR3 antagonist, CHT inh, NR2E3 ag-1, NR2E3 ag-2, CHT PAM)
N#CC1=C(N)Oc2cc(N)ccc2C1c1cccc(Br)c1 (stereo not given)	none (no result: NR2E3 ag-1) | CHT activ conf 34 | HEK293 MP dye inactive
CCc1ccc(NC(=O)C2CCCN(S(=O)(=O)c3ccc4c(c3)CC(C)N4C(C)=O)C2)cc1 (stereo not given)	none
CC(=O)NC1CCCCN(Cc2ccc(Cl)cc2)C1=O (stereo not given)	none (no result: GalR3 antagonist, CHT inh, NR2E3 ag-1, NR2E3 ag-2, CHT PAM)
NCCCCCC(=O)Nc1ccncc1	none | CHT activ conf 17.8 | HEK293 MP dye -35
COc1ccc(C=NNC(=O)Cc2cc(=O)[nH][nH]2)c(OC)c1	none (no result: GalR3 antagonist, CHT inh, NR2E3 ag-1, NR2E3 ag-2, CHT PAM)
O=c1[nH]cnc2sc3c(c12)CCN(Cc1ccccc1)C3	none
O=C(CSc1ccc2nnc(-c3cccnc3)n2n1)NCC1CCCO1 (stereo not given)	none | CHT activ conf 11 | HEK293 MP dye inactive
CCCN(CCC)CCCNC(=S)Nc1ccc2nc(N3CCN(C)CC3)cc(C)c2c1	none | CHT activ conf 52 | HEK293 MP dye -27
CCOC(=O)c1cnc2c(C(F)(F)F)cccc2c1NCCCN1CCOCC1	none | CHT activ conf 43 | HEK293 MP dye -67
CCn1c(=O)c2sccc2n(Cc2cc(C(=O)OC)ccc2OC)c1=O	none | CHT activ conf 36 | HEK293 MP dye inactive
C=CCN=c1scc(-c2ccc(F)cc2)n1/N=C/c1ccccn1	none
C/C(=N\Nc1ccccn1)c1ccc(C#N)cc1	none | CHT activ conf 29.8 | HEK293 MP dye -55.9
CSc1ccc(CN(C)C(=O)C(c2ccccc2)c2ccccc2)cc1	CHT PAM 7.08 | CHT activ conf 34.3 | HEK293 MP dye inactive
C[C@@H]1/C=C/CC(=O)N[C@H](c2ccc3ccccc3c2)[C@H](C)/C=C/CC(=O)N[C@@H]1c1ccc2ccccc2c1	none (no result: GalR3 antagonist, CHT inh, NR2E3 ag-1, NR2E3 ag-2, CHT PAM)
COc1ccc(NC(=O)C(=O)NNC(=O)c2cccs2)c(OC)c1	CHT PAM 7.2 | CHT activ conf 69 | HEK293 MP dye -47
Cc1cnn(-c2ccccc2)c1NC(=O)COCc1ccccc1	none (no result: GalR3 antagonist, CHT inh, NR2E3 ag-1, NR2E3 ag-2, CHT PAM)
COc1ccc(-c2nnn3c2Cn2c4ccccc4c(=O)n2[C@@H](C)C3)cc1	none (no result: GalR3 antagonist, CHT inh, NR2E3 ag-1, NR2E3 ag-2, CHT PAM)
C=CCCC(=O)N[C@H]1CC[C@@]23CCCN2C(=O)CCC[C@H]3[C@H]1C	none (no result: GalR3 antagonist, CHT inh, NR2E3 ag-1, NR2E3 ag-2, CHT PAM)
CCn1cc(S(=O)(=O)c2ccc(C)cc2)c(=O)c2cc(F)c(N3CCN(C)CC3)cc21	none | CHT activ conf 48.8 | HEK293 MP dye -49
C=CCN1C(c2ccc(OCC)cc2)=CS/C1=C(\C#N)c1nnc2n1CCCCC2	CHT PAM 9.2 | CHT activ conf 26 | HEK293 MP dye inactive
Cc1cc(N2CCN(C)CC2)ccc1NC(=O)c1ccc(-c2ccc(Cl)cc2)o1	none | CHT activ conf inactive | HEK293 MP dye inactive
COc1ccc(-c2nc(C#N)c(NCCCN3CCOCC3)o2)cc1	none | CHT activ conf 24 | HEK293 MP dye -21
CC(C)C[C@@H]1COc2cccc(F)c2S(=O)(=O)N1C	none (no result: GalR3 antagonist, CHT inh, NR2E3 ag-1, NR2E3 ag-2, CHT PAM)
CCOC(=O)c1ccc(NC(=O)CSc2nnc(SCc3cccc4ccccc34)s2)cc1	none (no result: GalR3 antagonist, CHT inh, NR2E3 ag-1, NR2E3 ag-2, CHT PAM)
Cc1nnc(C)c2c(C)n(Cc3ccc4c(c3)OCO4)c(C)c12	CHT PAM 8.06 | CHT activ conf 54.3 | HEK293 MP dye -44.7
c1ccc(-n2c(SCc3cccc4ccccc34)nnc2-c2ccccn2)cc1	none (no result: GalR3 antagonist, CHT inh, NR2E3 ag-1, NR2E3 ag-2, CHT PAM)
CCC(C)c1ccccc1N1CC(C(=O)Nc2ccccc2N2CCCC2)CC1=O (stereo not given)	none | CHT activ conf 29.2 | HEK293 MP dye inactive
Cc1ccccc1CN1CCCCC(NC(=O)Nc2ccccc2-c2ccccc2)C1=O (stereo not given)	none (no result: GalR3 antagonist, CHT inh, NR2E3 ag-1, NR2E3 ag-2, CHT PAM)
C/C(=N\NC(=O)c1ccccc1)c1cccc(Br)c1	none | CHT activ conf inactive | HEK293 MP dye inactive
CCCN1C2=NCCN2c2cc(C)c(C)cc21	CHT PAM 8.3 | CHT activ conf 42 | HEK293 MP dye -46
Cc1ccccc1C(=O)N(Cc1ccccn1)CC1CCCO1 (stereo not given)	none (no result: GalR3 antagonist, CHT inh, NR2E3 ag-1, NR2E3 ag-2, CHT PAM)
O=C(c1cscn1)N1CCC(Oc2cccnc2)CC1	none (no result: GalR3 antagonist, CHT inh, NR2E3 ag-1, NR2E3 ag-2, CHT PAM)
CCc1cc(Br)ccc1NC(=S)NCCc1ccccc1	none (no result: NR2E3 ag-1) | CHT activ conf 12.5 | HEK293 MP dye inactive
O=C(NCCCCc1ccccc1)c1cc([N+](=O)[O-])cc([N+](=O)[O-])c1	none | CHT activ conf 49 | HEK293 MP dye -24
COc1ccc2c(c1)c1ncn(CCCN3CCOCC3)c(=O)c1n2C	none | CHT activ conf 44 | HEK293 MP dye -39
COC(=O)[C@]12C[C@H](CC(=O)N3CCCC3)C(=O)N(Cc3ccco3)C1=C[C@H](COCc1ccccc1)O[C@@H]2C	none (no result: GalR3 antagonist, CHT inh, NR2E3 ag-1, NR2E3 ag-2, CHT PAM)
COc1ccccc1N1C(=O)c2cccc3c(C(=O)O)ccc(c23)C1=O	none
Nc1c2c(nc3c1CCC3)CCCC2	CHT PAM 12 (no result: NR2F2 inh, GalR3 antagonist, NR2E3 ag-2) | CHT activ conf 44 | HEK293 MP dye -70
